{"data": "Measured values collected from several papers", "MDH2": "Malate dehydrogenase, mitochondrial (MDH2, Sus scrofa, UniProt P00346)", "Gpr84": "G-protein coupled receptor 84 (Gpr84, Mus musculus, UniProt Q8CIM5)", "note": "Each line is one published result; the experiments were not run side by side."}
{"Structure (SMILES)": "CC(O)CN1CCC(CC[S+]([O-])C(c2ccc(F)cc2)c2ccc(F)cc2)CC1 (centres unmarked)", "target": "Transporter (Slc6a2, Rattus norvegicus, UniProt Q63380)", "effect on": "ligand displacement", "method": "radioligand", "quantity": "Ki", "result": "> 100000 nM"}
{"Structure (SMILES)": "O=C(Nc1ccc(Sc2nc3ccccc3s2)c(Cl)c1)c1cccc(Br)c1O", "target": "MDH2", "effect on": "enzyme activity", "action": "inhibitor", "quantity": "IC50", "result": "> 62500 nM"}
{"Structure (SMILES)": "CNC(=O)c1cc2c(Oc3ccc(NC(=O)C4(C(=O)Nc5ccc(F)cc5)CC4)cc3)ccnc2cc1OC", "target": "Tyrosine-protein kinase Mer (MERTK, Homo sapiens, UniProt Q12866)", "effect on": "enzyme activity", "action": "inhibitor", "method": "radiometric", "quantity": "IC50", "result": "0.9 nM"}
{"Structure (SMILES)": "CC(C)(C)n1nc(-c2cnc3cc(OC4CC4)ccc3c2)c(C(N)=O)c1N", "target": "Calcium/calmodulin-dependent protein kinase kinase 2 (CAMKK2, Homo sapiens, UniProt Q96RR4)", "effect on": "cell-free assay", "quantity": "IC50", "result": "> 10000 nM"}
{"Structure (SMILES)": "CCCN1CCN(c2ccc(-c3cncc(Cl)c3N3CCC4(CCNC4=O)CC3)cc2)CC1", "target": "Cyclin-dependent kinase 1 (CDK1, Homo sapiens, UniProt P06493)", "effect on": "cell-free assay", "notes": "lysate", "quantity": "Kd", "result": "18900 nM"}
{"Structure (SMILES)": "Cc1cc2nc3c(=O)[nH]c(=O)nc-3n(C[C@H](O)[C@H](O)[C@H](O)COP(=O)(O)OP(=O)(O)OC[C@H]3O[C@@H](n4cnc5c(N)ncnc54)[C@H](O)[C@@H]3O)c2cc1C", "target": "Ataxin-2 (Homo sapiens, UniProt Q99700)", "effect on": "binding", "notes": "lysate", "quantity": "Kd", "result": "22 nM"}
{"Structure (SMILES)": "O=S(=O)(Nc1ccc(-c2nc3cc(NS(=O)(=O)c4ccccc4)ccc3o2)cc1)c1ccccc1", "target": "MDH2", "effect on": "enzyme activity", "action": "inhibitor", "quantity": "IC50", "result": "> 62500 nM"}
{"Structure (SMILES)": "Cc1ncsc1-c1ccc(CNC(=O)[C@@H]2C[C@@H](O)CN2C(=O)[C@@H](NC(=O)CCCCCCCCCC(=O)N2CCN(CC[C@H](NC(=O)C3(N)CCN(c4ncnc5[nH]ccc45)CC3)c3ccc(Cl)cc3)CC2)C(C)(C)C)cc1", "target": "RAC-alpha serine/threonine-protein kinase (AKT1, Homo sapiens, UniProt P31749)", "effect on": "binding", "method": "competition with immobilised ligand", "quantity": "Kd", "result": "10 nM"}
{"Structure (SMILES)": "CC(C)C[C@H](NC(=O)[C@@H](N)CCCNC(=N)N)C(=O)N[C@@H](Cc1ccc(O)cc1)C(=O)N[C@@H](Cc1ccc(O)cc1)C(=O)N[C@@H](Cc1ccccc1)C(=O)N[C@@H](Cc1c[nH]c2ccccc12)C(=O)N[C@@H](CC(=O)O)C(=O)O", "target": "DNA dC->dU-editing enzyme APOBEC-3G (APOBEC3G, Homo sapiens, UniProt Q9HC16)", "effect on": "enzyme activity", "action": "inhibitor", "quantity": "Ki", "result": "~650 nM"}
{"Structure (SMILES)": "CCCCCCCCNc1cc(=O)[nH]c(=O)[nH]1", "target": "Gpr84", "effect on": "cAMP", "action": "agonist", "quantity": "EC50", "result": "66 nM"}
{"Structure (SMILES)": "CC(=O)N[C@@H](CCCNC(=N)N)C(=O)NCC(=O)NCC(=O)N1CCC[C@H]1B(O)O", "target": "Dipeptidyl peptidase 4 (DPP4, Homo sapiens, UniProt P27487)", "effect on": "enzyme activity", "action": "inhibitor", "method": "fluorescence", "quantity": "Ki", "result": "322 nM"}
{"Structure (SMILES)": "COc1c(Br)cccc1C(=O)Nc1ccc(Sc2nc3ccccc3s2)c(Cl)c1", "target": "MDH2", "effect on": "enzyme activity", "action": "inhibitor", "quantity": "IC50", "result": "> 62500 nM"}
{"Structure (SMILES)": "CCCCCCCCCC(=O)O", "target": "Gpr84", "effect on": "cAMP", "action": "agonist", "quantity": "EC50", "result": "> 10000 nM"}
{"Structure (SMILES)": "Cc1cnc(-c2ccc(-c3ccc(NC(=O)Nc4c(F)cc(F)cc4F)cc3F)c3c2C(=O)NC3)[nH]1", "target": "Proto-oncogene tyrosine-protein kinase Src (SRC, Homo sapiens, UniProt P12931)", "effect on": "binding", "method": "competition with immobilised ligand", "quantity": "Kd", "result": "110 nM"}
